# Laboratory results published in ChEMBL document CHEMBL3124843, “Synthesis, cytostatic, antimicrobial, and anti-HCV activity of 6-substituted 7-(het)aryl-7-deazapurine ribonucleosides” (J Med Chem, 2014).
# Active and inactive are the calls of the source. No rule for the calls is given here.
# Columns and labels:
# [1] = Antiproliferative activity against human HeLaS3 cells after 72 hrs by XTT assay; type: functional, cell-based; details: HeLa S3, 72 h
# Outline: (§1)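 Antiproliferative test on HL-60 promyelocytic leukemia and HeLa S3 cervical carcinoma cells growing in liquid suspension.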
# Pseudomonas aeruginosa [2] = test: Antibacterial activity against multi-resistant Pseudomonas aeruginosa A/16575 after 24 hrs; type: functional, organism-based
# Hepatitis C virus [3] = test: Antiviral activity against Hepatitis C virus subtype 1b infected in human HuH7 cells; type: functional, organism-based, Hepacivirus hominis; details: genotype 1b, Huh-7
# HCT-116 [4] = test: Cytostatic activity against human HCT116 cells after 72 hrs by MTT assay; type: functional, cell-based; details: HCT-116, 72 h
# Outline: (§2)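 IC50 is the concentration that cuts cell growth by 50%, read by quantitative metabolic MTT staining after a 3-day treatment. The resistant sublines were made by raising the concentration of the cytotoxic drug step by step. CEM-DNR-bulk (daunorubicin-selected) stably overexpresses mrp-1. K562-TAX (paclitaxel-selected) expresses only mdr-1. HCT116p53−/− carries null p53 alleles. BJ and MRC-5 are nonmalignant fibroblasts.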
# Candida parapsilosis = test: Antifungal activity against Candida parapsilosis after 48 hrs; type: functional, organism-based
# Escherichia coli [5] = test: Antibacterial activity against multi-resistant Escherichia coli C/16702 after 24 hrs; type: functional, organism-based
# Enterococcus faecalis = test: Antibacterial activity against Enterococcus faecalis CCM 4224 after 24 hrs; type: functional, organism-based
# HepG2 = test: Antiproliferative activity against human HepG2 cells after 72 hrs by XTT assay; type: functional, cell-based; details: HepG2, 72 h
# MRC5 = test: Cytostatic activity against human MRC5 cells after 72 hrs by MTT assay; type: ADME, cell-based; details: MRC5, 72 h; outline: as §2
# Staphylococcus aureus [6] = test: Antibacterial activity against methicillin-resistant Staphylococcus aureus MRSA 4591 after 24 hrs; type: functional, organism-based
# Pseudomonas aeruginosa [7] = test: Antibacterial activity against Pseudomonas aeruginosa CCM 3955 after 24 hrs; type: functional, organism-based
# Candida tropicalis = test: Antifungal activity against Candida tropicalis after 48 hrs; type: functional, organism-based
# [8] = tested on: Staphylococcus haemolyticus; test: Antibacterial activity against methicillin-resistant Staphylococcus haemolyticus A/16568 after 24 hrs; type: functional, organism-based
# A549 = test: Cytostatic activity against human A549 cells after 72 hrs by MTT assay; type: functional, cell-based; details: A549, 72 h; outline: as §2
# CCRF-CEM = test: Cytostatic activity against human CCRF-CEM cells after 72 hrs by MTT assay; type: functional, cell-based; outline: as §2
# Escherichia coli [9] = test: Antibacterial activity against Escherichia coli CCM 3954 after 24 hrs; type: functional, organism-based
# Pichia kudriavzevii = test: Antifungal activity against Candida crusei after 48 hrs; type: functional, organism-based
# [10] = Cytotoxicity against human HuH7 cells infected with Hepatitis C virus subtype 1b; type: cell-based, Huh-7
# [11] = Cytostatic activity against human CEM-DNR-bulk cells after 72 hrs by MTT assay; type: functional, cell-based; outline: as §2
# K562 [12] = test: Cytostatic activity against paclitaxel-resistant human K562 cells after 72 hrs by MTT assay; type: functional, cell-based; details: K562, 72 h; outline: as §2
# K562 [13] = test: Cytostatic activity against human K562 cells after 72 hrs by MTT assay; type: functional, cell-based; details: K562, 72 h; outline: as §2
# [14] = Cytotoxicity against human HuH7 cells infected with Hepatitis C virus subtype 2a; type: cell-based, Huh-7
# HCT-116 [15] = test: Cytostatic activity against p53-deficient human HCT116 cells after 72 hrs by MTT assay; type: functional, cell-based; details: HCT-116, 72 h; outline: as §2
# HL-60 = test: Antiproliferative activity against human HL60 cells after 72 hrs by XTT assay; type: functional, cell-based; details: HL-60, 72 h; outline: as §1
# Staphylococcus aureus [16] = test: Antibacterial activity against Staphylococcus aureus CCM 3953 after 24 hrs; type: functional, organism-based
# Hepatitis C virus [17] = test: Antiviral activity against Hepatitis C virus subtype 2a infected in human HuH7 cells; type: functional, organism-based, Hepacivirus hominis; details: genotype 2a, Huh-7
# Candida albicans = test: Antifungal activity against Candida albicans after 48 hrs; type: functional, organism-based
# BJ = test: Cytostatic activity against human BJ cells after 72 hrs by MTT assay; type: ADME, cell-based; outline: as §2
Compound,IC50 [1] [µM],Activity (Pseudomonas aeruginosa [2]),EC50 (Hepatitis C virus [3]) [µM],IC50 (HCT-116 [4]) [µM],Activity (Candida parapsilosis),Activity (Escherichia coli [5]),Activity (Enterococcus faecalis),IC50 (HepG2) [µM],IC50 (MRC5) [µM],Activity (Staphylococcus aureus [6]),Activity (Pseudomonas aeruginosa [7]),Activity (Candida tropicalis),Activity [8],IC50 (A549) [µM],IC50 (CCRF-CEM) [µM],Activity (Escherichia coli [9]),Activity (Pichia kudriavzevii),CC50 [10] [µM],IC50 [11] [µM],IC50 (K562 [12]) [µM],also measured
CNc1ncnc2c1c(-c1cccs1)cn2[C@@H]1O[C@H](CO)[C@@H](O)[C@H]1O,> 20,inactive,> 44,> 20,inactive,inactive,inactive,> 20,> 100,inactive,inactive,inactive,inactive,> 20,> 20,inactive,inactive,> 44,> 20,> 20,IC50 (K562 [13]): > 20 µM; CC50 [14]: > 44 µM; IC50 (HCT-116 [15]): > 20 µM; IC50 (HL-60): > 20 µM; Activity (Staphylococcus aureus [16]): inactive; EC50 (Hepatitis C virus [17]): > 44 µM; Activity (Candida albicans): inactive; IC50 (BJ): > 100 µM
Nc1nc2c(c(-c3ccoc3)cn2[C@@H]2O[C@H](CO)[C@@H](O)[C@H]2O)c(=O)[nH]1,10.7,inactive,25.7,14.2,inactive,inactive,inactive,> 20,86.1,inactive,inactive,inactive,inactive,> 20,17.9,inactive,inactive,> 44,15,12.5,IC50 (K562 [13]): 19.6 µM; CC50 [14]: > 44 µM; IC50 (HCT-116 [15]): 17.6 µM; IC50 (HL-60): > 15 µM; Activity (Staphylococcus aureus [16]): inactive; EC50 (Hepatitis C virus [17]): 40.7 µM; Activity (Candida albicans): inactive; IC50 (BJ): 21.5 µM
Cc1ncnc2c1c(-c1cccs1)cn2[C@@H]1O[C@H](CO)[C@@H](O)[C@H]1O,> 15,inactive,6.67,> 20,inactive,inactive,inactive,> 15,> 100,inactive,inactive,inactive,inactive,> 20,> 20,inactive,inactive,> 44,> 20,> 20,IC50 (K562 [13]): > 20 µM; CC50 [14]: > 44 µM; IC50 (HCT-116 [15]): > 20 µM; IC50 (HL-60): 5.73 µM; Activity (Staphylococcus aureus [16]): inactive; EC50 (Hepatitis C virus [17]): > 44 µM; Activity (Candida albicans): inactive; IC50 (BJ): > 100 µM
O=c1[nH]cnc2c1c(-c1ccoc1)cn2[C@@H]1O[C@H](CO)[C@@H](O)[C@H]1O,> 20,inactive,4.54,10.3,inactive,inactive,inactive,12.1,> 100,inactive,inactive,inactive,inactive,> 20,9.03,inactive,inactive,> 44,> 20,14.5,IC50 (K562 [13]): 12.5 µM; CC50 [14]: > 44 µM; IC50 (HCT-116 [15]): 14.8 µM; IC50 (HL-60): 6.37 µM; Activity (Staphylococcus aureus [16]): inactive; EC50 (Hepatitis C virus [17]): 22.3 µM; Activity (Candida albicans): inactive; IC50 (BJ): > 100 µM
CN(C)c1ncnc2c1c(-c1ccccc1)cn2[C@@H]1O[C@H](CO)[C@@H](O)[C@H]1O,> 20,inactive,26.9,> 20,inactive,inactive,inactive,> 20,> 100,inactive,inactive,inactive,inactive,> 100,> 20,inactive,inactive,> 44,> 20,> 20,IC50 (K562 [13]): > 20 µM; CC50 [14]: > 44 µM; IC50 (HCT-116 [15]): > 20 µM; IC50 (HL-60): > 20 µM; Activity (Staphylococcus aureus [16]): inactive; EC50 (Hepatitis C virus [17]): > 44 µM; Activity (Candida albicans): inactive; IC50 (BJ): > 100 µM
CN(C)c1ncnc2c1c(-c1ccoc1)cn2[C@@H]1O[C@H](CO)[C@@H](O)[C@H]1O,9.06,inactive,7.88,> 20,inactive,inactive,inactive,12.5,> 100,inactive,inactive,inactive,inactive,> 20,13.3,inactive,inactive,> 44,> 20,14.9,IC50 (K562 [13]): 1.54 µM; CC50 [14]: > 44 µM; IC50 (HCT-116 [15]): > 20 µM; IC50 (HL-60): 1.16 µM; Activity (Staphylococcus aureus [16]): inactive; EC50 (Hepatitis C virus [17]): > 44 µM; Activity (Candida albicans): inactive; IC50 (BJ): 99.2 µM
